STAT1 inh = reduces IFN-gamma driven STAT1 reporter signal | NIH 3T3 STAT1-luciferase reporter, luminescence | inhibition, % at 5.5 µM | 200,000 compounds, 0.35% hits | AID 920;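 active = inhibition above a set limit, the mean inhibition across all tested compounds plus 3 SD, cut at about 34% in these data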;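 also: 0% = IFN-gamma with DMSO and 100% = IFN-gamma with 300 µM nifuroxazide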
NF-kB neuron act = NF-kB expression increase, human neuronal cells | NF-kB reporter expression; hits give high values | fold change at 12.5 µM | 190,000 compounds, 1.6% hits; in the data active = fold change above about 3.3
STAT3 blocker = inhibitors of IL-6 induced STAT3 signaling. AID 862. 190,000 compounds, 0.89% hits. U3A cells, IL-6 STAT3-luciferase reporter, luminescence; host cell line lacks STAT1. inhibition, % at 5.5 µM;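 active = inhibition above the mean inhibition across all screened compounds plus 3 SD, cut at about 44% in these data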;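 also: 0% = DMSO only wells and 100% = 100 µM nifuroxazide control wells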
APP 5'UTR act = APP 5'UTR luciferase reporter activation; SH-SY5Y APP 5'UTR luciferase reporter, luminescence; zero percent = DMSO vehicle wells; activation, % at 2 µM; 190,000 compounds, 1% hits; AID 1276;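 active = activation above a set limit, based on mean plus 3 SD of controls, cut at about 140% in these data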
STAT3 act = STAT3 signaling activation | U3A cells, IL-6 STAT3-luciferase reporter, luminescence; 100% = signal with IL-6 EC80 alone | activation (% of control), % at 5.6 µM | 190,000 compounds, 0.91% hits | AID 871;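 active = activation above the screen-wide mean of compound activation plus 3 SD, cut at about 130% in these data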;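 also: 0% = background luminescence of wells with medium and substrate only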
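System – human U3A cells carrying STAT3-luciferase construct · Probe or stimulus – Interleukin-6, 33 ng/mL · Schedule – compound 1 h, then IL-6 6 h at 37 °C · Signal – luminescence from STAT3-driven luciferase reporter · Evaluation – percent of IL-6-only median luminescence · Benchmarks – IL-6-only high control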
STAT1 act = activators of IFN-gamma induced STAT1 signaling; NIH 3T3 STAT1-luciferase reporter, luminescence; 100% = IFN-gamma alone, no compound; activation (% of control), % at 5.5 µM; 200,000 compounds, 2.6% hits; AID 932;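 active = activation above the screen-wide mean activation plus 3 SD, cut at about 130% in these data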;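 also: raw ratio to IFN-gamma control signal so 100% means no change and 0% no light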
* hit, by the source's call; nt = no result shown. Compounds with a hit are over-represented: about 4.9% of the library has one in this group of screens.

SMILES	STAT1 inh	NF-kB neuron act	STAT3 blocker	APP 5'UTR act	STAT3 act	STAT1 act
CCOc1ccccc1-c1nc(-c2ccncc2)no1	5	1	14	0	88	96
O=C(NC(Nc1nc2ccc([N+](=O)[O-])cc2s1)(C(F)(F)F)C(F)(F)F)c1ccccc1Cl	47*	0.87	92*	-66	22	57
Cc1n[nH]c(C)c1S(=O)(=O)N1CCN(C(=O)c2ccco2)CC1	-2	1.5	6	13	98	101
O=C(c1ccc(Cl)c(Cl)c1)N1CCC(=O)N(C(COCc2ccccc2)Cc2ccccc2)CC1 (configuration not stated)	-1	0.6	-13	15	108	101
O=S(=O)(Cc1cc(-c2ccc(Cl)cc2)no1)c1ccccc1	-38	2.1	12	44	93	135*
Cc1cccc(NC(=O)c2ccc3ccccc3n2)c1C	-38	9.1*	-48	211*	142*	134*
Cn1c(Cl)c(C(=O)Nc2ccc(Cl)cc2)c2ccccc21	-8	1.3	-50	20	155*	107
O=C(/C=C/c1ccccc1Cl)Nc1ccc2c(c1)C(=O)NC2=O	1	0.99	13	-2	96	99
Cc1cc(Cl)ccc1NC(=S)Nc1ccccn1	-33	1.6	-4	56	105	130*
Cc1ccc(-c2nnc(SCC(C)C)n2C)cc1	-41	1.4	2	47	102	138*
O=C(COC(=O)c1cn(-c2ccccc2)nc1-c1cccnc1)NC1CC1	2	1.1	6	18	99	100
O=C(Nc1cccc(Cl)c1)Nc1ccc(Br)cc1F	-13	1	20	64	83	112
Cc1ccc(NC(=O)c2ocnc2C)cc1Cl	-49	2.7	14	73	91	145*
Cc1ccsc1/C=C1\CCC(C2CCCC2)C1=O (configuration not stated)	-45	5.9*	24	202*	82	140*
O=S(=O)(c1ccccc1)N1CCN(c2nc3ccccc3s2)CC1	-6	1.3	8	14	98	105
O=C(NC(=S)Nc1ccc2c(c1)C(=O)c1ccccc1C2=O)c1ccc(F)cc1	-19	3.3*	24	89	82	116
Cc1cc(C(=O)CSc2ncccn2)c(C)n1Cc1ccco1	15	4.3*	41	141*	70	86
Cc1cccc(NC(=O)c2cn(-c3ccccc3)nc2-c2ccccc2)c1	-8	0.98	-2	-12	104	107
COc1ccc(N2CC(O)=C(c3nc4ccccc4s3)C2=N)cc1	-10	1.1	-4	14	108	109
O=C(C1CCCO1)N1CCN(C(=S)Nc2ccccc2C(F)(F)F)CC1 (configuration not stated)	-5	1.2	-2	2	100	105
Cc1cccc(-c2nsc(SCC(=O)N3CCCC3)n2)c1	-37	3.9*	31	87	76	134*
Cn1c(Sc2ccc(Br)cc2)c(C=O)c2ccccc21	16	0.76	-49	2	157*	87
Cc1cccc(/C(N)=N/OC(=O)c2ccc(F)cc2)c1	-45	2.1	4	113	99	140*
Cc1ccc(S(=O)(=O)N2CCC(CN3C(=O)c4cccc5cccc(c45)C3=O)CC2)cc1	1	0.87	-108	9	186*	99
Cn1c(SCC(=O)Nc2nc(C(C)(C)C)cs2)nnc1C1CC1	9	1.1	2	-2	100	90
SMILES	STAT1 inh	NF-kB neuron act	STAT3 blocker	APP 5'UTR act	STAT3 act	STAT1 act
O=C(Nc1nc2c(s1)CCc1ccccc1-2)c1cccs1	-10	1.5	-22	44	121	109
N/C(=N\OC(=O)c1cccs1)c1cccc(Br)c1	-43	1.2	9	60	94	136*
O=C(/C=C/c1cccs1)c1ccc(N2CCOCC2)cc1	-21	3.2	21	236*	85	120
O=C(NCC1CCCO1)c1ccc2c(=O)n(Cc3ccco3)c(SCC(=O)N3CCCC3)nc2c1 (configuration not stated)	35*	0.6	19	17	93	68
COc1ccc(/C=C/C(=O)Nc2cccc(C(C)=O)c2)cc1	-34	2	5	50	94	130*
COc1ccccc1C1CCCN1Cc1nc(-c2ccc(C)s2)oc1C (configuration not stated)	4	1.6	-2	16	103	94
COc1cc(C2Nc3ccccc3C(=O)N2c2ccccc2OC)ccc1O (configuration not stated)	-5	0.97	4	20	99	105
COc1cccc(N=C(N)N)c1	0	1.1	11	-9	92	99
Cc1[nH]c2c(C)cccc2c1CC(=O)O	0	1.1	5	-12	103	98
COc1ccc(-c2nc(C#N)c(NCc3ccc(C)cc3)o2)cc1OC	-4	1.2	5	25	99	104
Cc1nonc1C(=O)N/N=C/c1ccncc1	-45	0.9	6	15	101	140*
CCN1C(=O)/C(=C/C=C2\C=CN(CC)c3ccccc32)SC1=S	0	0.99	0	98	102	100
NS(=O)(=O)c1cc(C(=O)OCC(=O)NC2CC2)ccc1Cl	-1	0.96	8	-13	96	101
O=C(NC(=S)Nc1ccc(Br)cn1)c1cccs1	-112	4*	-84	195*	168*	204*
CC(=O)N1CCCc2cc(S(=O)(=O)Nc3ccc4c(c3)OCO4)ccc21	nt	1	nt	nt	nt	nt
CC(C)CC(=O)NC(=S)Nc1nc(-c2ccc(Cl)cc2)cs1	7	1.1	7	6	96	93
O=C(CCc1ccccc1)Nc1ccc2ccccc2n1	-56	5.3*	0	140*	104	149*
Cc1cc(C)cc(NC(=O)CCN2CCCC2)c1	0	1.2	-5	8	108	99
O=C(Nc1ccnc(-c2cccnc2)n1)c1cccs1	-12	0.87	20	-8	86	109
O=C(CCc1ccc(O)c(O)c1)NNC(=S)Nc1ccc(Br)cc1Cl	-7	0.94	-5	14	106	105
FC(F)(F)c1cnc(NNC(=S)Nc2ccc(Cl)cc2)c(Cl)c1	6	0.32	17	2	88	95
O=C(NCc1ccco1)Nc1ccc(Br)cc1Cl	-36	1.7	24	43	82	133*
Cc1ccc2ccc(C3C(=O)c4ccccc4C3=O)nc2c1	-45	nt	-74	145*	165*	142*
NC(=S)Nc1cnc2ccccc2c1	-5	1.4	-1	33	105	104
NC(=O)c1cccnc1Nc1cccc([N+](=O)[O-])c1	-39	2.5	-10	88	112	134*
COc1ccc(C(=O)N=c2sc3c(C)ccc(OC)c3n2C)cc1	-46	3.1	2	80	106	142*
